The source of these data is paper PMC10512781 (Journal of medicinal chemistry, 2022).

Broadly, the IC50 is the concentration at which inhibition is half-maximal.

“Also recorded” adds a separate entry of the source. Read-outs that look alike come from different tables or passages of the source.

The subject of series [1] is human pancreatic cancer cell lines. The conditions noted are these: at 300 μM; cited from earlier work.
Series [2] concerns CHO cells. The conditions noted are these: at 1 mM; cited from earlier work.
Series [3] relates to CHO-K1 cells. Briefly: 48 h growth inhibition by assay reagents. Type of series: cell-based, Chinese hamster. The conditions noted are these: read-out: 48 h CHO-K1 IC50; CHO-K1, 48 h.
For series [4], the system named is polyamine import in L3.6pl cells. As to the kind of experiment: Radiolabeled spermidine. Type of series: cell-based, human. The conditions noted are these: for basal 3H-Spd uptake: 24 h treatment prior to 3H-Spd for 15 min; for 3H-Spd import in combination with DFMO vs DFMO-only: 72 h with DFMO + compound prior to 3H-Spd for 15 min. In short, it runs like this:
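L3.6pl cells pretreated 24 h with test compound, then exposed to 3H-spermidine for 15 min. Radioactive counts normalised to lysate protein measured by BCA assay. Triplicate conditions; reported as pmol 3H-Spd/μg protein ± standard deviation.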

For series [5], the system named is p21 mRNA in L3.6pl cells. Briefly: qRT-PCR, p21 mRNA. The conditions noted are these: 24 h, qRT-PCR vs matched vehicle control. Type of series: cell-based, human. Put shortly:
(§1)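 For qRT-PCR, L3.6pl cells (400,000) in RPMI 1640 with 10% FBS and 1% antibiotic–antimycotic were seeded in 6-well dishes and held overnight at 37 °C, 5% CO2. Next day they were treated with test compound or DMSO vehicle at 37 °C, then mRNA was measured by quantitative real-time PCR.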
A general note: Quantitative PCR measures a nucleic acid by following its amplification.

The target of series [6] is T1, FUBP1 binding to the FUSE c-myc promoter region in L3.6pl cells (Homo sapiens, UniProt Q96AE4).
T1 sequence (Q96AE4 1-644): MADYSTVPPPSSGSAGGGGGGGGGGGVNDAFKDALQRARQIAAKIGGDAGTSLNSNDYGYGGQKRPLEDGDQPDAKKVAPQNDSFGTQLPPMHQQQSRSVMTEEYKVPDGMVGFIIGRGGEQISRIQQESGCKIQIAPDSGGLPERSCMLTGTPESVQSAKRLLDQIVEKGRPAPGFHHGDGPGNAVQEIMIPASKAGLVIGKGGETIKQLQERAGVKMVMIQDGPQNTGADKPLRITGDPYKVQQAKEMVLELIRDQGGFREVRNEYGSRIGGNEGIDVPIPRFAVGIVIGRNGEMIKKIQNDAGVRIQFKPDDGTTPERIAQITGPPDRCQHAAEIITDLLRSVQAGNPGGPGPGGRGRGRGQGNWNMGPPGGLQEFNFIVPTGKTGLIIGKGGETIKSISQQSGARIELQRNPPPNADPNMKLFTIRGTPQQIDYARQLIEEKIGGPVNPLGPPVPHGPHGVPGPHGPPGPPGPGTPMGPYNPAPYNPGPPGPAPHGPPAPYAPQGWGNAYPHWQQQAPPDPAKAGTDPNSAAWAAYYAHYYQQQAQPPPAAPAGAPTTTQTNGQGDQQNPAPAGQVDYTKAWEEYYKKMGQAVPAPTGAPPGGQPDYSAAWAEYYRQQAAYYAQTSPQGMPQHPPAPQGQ
Briefly: Chromatin immunoprecipitation. Type of series: cell-based. The conditions noted are these: 60 μM, 24 h, vs untreated. In short, it runs like this: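 L3.6pl cells seeded at 300,000 cells/mL in RPMI 1640 with 10% FBS and 1% antibiotic–antimycotic, then held overnight at 37 °C, 5% CO2. Treated 24 h with test compound (60 μM) or 0.6% DMSO, then fixed in 1% formalin for 10 min. Sonicated chromatin (20–25 μg) was precleared and immunoprecipitated overnight at 4 °C with FUBP1 antibody, with H4Ac and rabbit IgG controls. Samples were de-crosslinked overnight at 65 °C, and FUSE c-Myc DNA measured by q-PCR. Mean fold change ± S.E.M., n = 2.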

The test system of series [7] is c-Myc protein in L3.6pl cells. As to the kind of experiment: Western blot, c-Myc protein level. Type of series: cell-based, human. The conditions noted are these: 24 h. In short, it runs like this:
(§2)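 L3.6pl cells (400,000 in 2 mL RPMI 1640, 10% FBS, 1% antibiotic–antimycotic) held overnight at 37 °C, 5% CO2, then treated 24 h with test compound or DMSO. Lysed in RIPA with protease and phosphatase inhibitors. Membranes blocked in 5% skim milk/PBST for 1 h, primary antibody overnight at 4 °C (c-Myc 1:1000, FUBP1 1:1000, p21 1:100, GAPDH 1:40,000), secondary 1 h, chemiluminescence on X-ray film. Repeated at least three times.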
For orientation: In western blotting, separated proteins are transferred to a membrane and probed.

The target of series [8] is T2, GST-FUBP1 (KH3-KH4) binding to FUSE oligo (Oligo-KH4) (Homo sapiens, UniProt Q96AE4).
T2 sequence (Q96AE4 278-447 limits assumed): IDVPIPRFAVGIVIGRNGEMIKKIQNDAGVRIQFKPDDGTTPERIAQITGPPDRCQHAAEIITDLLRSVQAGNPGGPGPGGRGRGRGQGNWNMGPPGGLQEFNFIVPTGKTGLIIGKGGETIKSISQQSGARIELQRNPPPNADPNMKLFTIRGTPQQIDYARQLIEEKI
Briefly: Gel shift assay. The conditions noted are these: 30 and 60 μM vs DMSO control. In general terms: In EMSA bound probe runs differently from free probe, usually more slowly.

Series [9] concerns FUBP1 protein in L3.6pl cells. As to the kind of experiment: Western blot, FUBP1 protein level. Type of series: cell-based, human. The conditions noted are these: 24 h. Put shortly: as §2
In series [10] the test system is p21 protein in L3.6pl cells. As to the kind of experiment: Western blot, p21 protein level. The conditions noted are these: 24 h. Type of series: cell-based, human. Put shortly:
as §2

The subject of series [11] is c-Myc mRNA in L3.6pl cells. Briefly: qRT-PCR, c-Myc mRNA. Type of series: cell-based, human. The conditions noted are these: 24 h, qRT-PCR vs matched vehicle control. Put shortly: as §1
The test system of series [12] is native polyamine levels in L3.6pl cells. As to the kind of experiment: Intracellular polyamine quantitation by HPLC. Type of series: cell-based, human. The conditions noted are these: 60 μM, 24 h, vs vehicle (0.6% DMSO). In short, it runs like this: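 Polyamines measured by HPLC. L3.6pl cells seeded at 100,000 cells/mL in RPMI 1640 with 250 μM aminoguanidine and held overnight at 37 °C, 5% CO2. Next day treated with test compound (60 μM) or 0.6% DMSO vehicle for 24 h at 37 °C, then intracellular native polyamines quantified.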

The subject of series [13] is CHO-K1 cells. Briefly: Cytotoxicity assay. Type of series: cell-based, Chinese hamster. The conditions noted are these: CHO-K1, 384-well; maximum tolerated concentration (≥90% relative growth).
Series [14] deals with L3.6pl pancreatic cancer cells. The conditions noted are these: DFMO 8 mM, 48 h, cited from earlier work.
In series [15] the test system is FUBP1. The conditions noted are these: NMR study; cited from earlier work.

For the molecule `N=C(N)NN` [AG, aminoguanidine], the toxicity entry in series [1] and in [2] was “not toxic” each time.
Turning to `NCCCCNCCCCNCc1c2ccccc2cc2ccccc12` [Ant44, N^1-(9-anthracenylmethyl)-homospermidine], the IC50 in [3] turned out to be 2 µM.
On to `CNCCCCNCCCCNCc1cc(CNCCCCNCCCCNC)cc(CNCCCCNCCCCNC)c1.Cl.Cl.Cl.Cl.Cl.Cl.Cl.Cl.Cl` [Compound 5], for which, in series [4], the “basal 3H-Spd uptake” value is given as “blocked significant spermidine uptake” and the “3H-Spd import in combination with DFMO vs DFMO-only” value is “statistically significant reduction in ^3H-Spd import”.
`COc1ccc(C(=O)Nc2ccc(N3CCN(c4cc(Cl)ccc4C)CC3)cc2C(=O)O)cc1` [Compound 9, 5-[4-(5-Chloro-2-methyl-phenyl)-piperazin-1-yl]-2-(4-methoxybenzoylamino)-benzoic Acid]: the “p21 mRNA level” value in series [5] was “increased for p21”. Further, the “FUSE c-Myc DNA pulled down with FUBP1 antibody” value in series [6] was “reduced levels of c-Myc FUSE DNA”. Also, in [4], the “basal 3H-Spd uptake” value is “did not block the uptake of ^3H-Spd” and the “3H-Spd import in combination with DFMO vs DFMO-only” value is recorded as “did not significantly inhibit ^3H-Spd import”. Further, the c-Myc protein expression result in [7] is “reduced c-Myc protein expression”. Also, the “FUBP1 (KH3-KH4)-FUSE DNA bound complex” value in series [8] is listed as “dose-dependent decrease”. Besides, the FUBP1 protein levels result in [9] was “did not affect FUBP1 protein levels”. In series [10], the p21 protein expression result was “increased p21 protein expression in a dose-dependent manner; also recorded: superior in terms of inducing p21”. Also, in series [11], the “c-Myc mRNA level” value was “significantly decreased for c-Myc”. Moreover, the intracellular polyamine levels result in [12] is “significantly lower polyamine levels”.
`COc1ccccc1C(=O)Nc1ccc(N2CCN(Cc3ccccn3)CC2)cc1C(=O)O` [Compound 54, 2-(2-Methoxybenzamido)-5-(4-(pyridin-2-ylmethyl)piperazin-1-yl)benzoic Acid]: in [13], the “Cytotoxicity MTC” value was above 40 µM.
On to `COc1ccccc1C(=O)Nc1ccc(N2CCC(Oc3ccccc3)CC2)cc1C(=O)O` [Compound 63, 2-(2-Methoxybenzamido)-5-(4-phenoxypiperidin-1-yl)benzoic Acid], for which the c-Myc protein expression entry in series [7] is on record as “reduced c-Myc”. For the same molecule, the p21 protein expression result in [10] is “increased p21 protein levels”.
Take `NCCC[C@](N)(C(=O)O)C(F)F` [DFMO, difluoromethylornithine]: the “relative growth (compared to an untreated control)” value in [14] (with rescuing spermidine 1 μM) was 103%. Moreover, in series [14] (with spermidine 1 μM), the intracellular putrescine result is reported as “no detectable intracellular putrescine”, the intracellular spermidine is given as 6.4 nmol/mg protein and the intracellular spermine is recorded as 17.4 nmol spermine/mg protein. In series [14], the intracellular putrescine entry is listed as “no detectable intracellular putrescine”, the intracellular spermidine is on record as 2.1 nmol/mg protein, the intracellular spermine is 18.6 nmol spermine/mg protein and the “relative growth (compared to an untreated control)” value is reported as 64%.
In the case of `Nc1ccccc1C(=O)O` [anthranilic acid], in series [15], the “binding to FUBP1” value is listed as “very low affinity”.
